Two molecules from ChEMBL document CHEMBL1255474, “Impact of different carbapenems and regimens of administration on resistance emergence for three isogenic Pseudomonas aeruginosa strains with differing mechanisms of resistance” (2010) can be followed below.

Converted amounts (≈) assume the structure as drawn. The source made the active and inactive calls. No cut-off for these calls is given here.

In assay [1] the test system is Pseudomonas aeruginosa. The experiment in a line: Antimicrobial activity against oprD-deficient Pseudomonas aeruginosa PAO1 by broth macrodilution method. It is filed as functional.
For assay [2], the system named is Pseudomonas aeruginosa. The experiment in a line: Antimicrobial activity against wild type Pseudomonas aeruginosa PAO1 by broth macrodilution method. It is filed as functional.
The test system of assay [3] is Pseudomonas aeruginosa. The experiment in a line: Antimicrobial activity against oprD-deficient Pseudomonas aeruginosa PAO1 in hollow fiber system based pharmacokinetic-pharmacodynamic model assessed as reduction in bacterial count at 1 g administered at 4 hrs infusion regimen by time-kill assay. It is filed as functional. The procedure, abridged: (§1)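 Hollow-fiber PK/PD model at 35°C, humidified. 15 ml late-log Mueller-Hinton II culture (circa 1 × 10^8 CFU/ml) per cartridge. Drug injected into the central reservoir by 0.5–4 h infusion every 6 or 8 h, run for 10 days. Samples taken at 0, 0.17, 1, 2, 3, 4, 6, 8 and 10 days, centrifuged and resuspended in saline to limit carryover. Counted on drug-free Mueller-Hinton II agar after 24 h at 35°C. Cell kill taken from counts at 24 h of exposure.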

Assay [4] relates to Pseudomonas aeruginosa. The experiment in a line: Antimicrobial activity against Pseudomonas aeruginosa PAO1 expressing derepressed chromosomal AmpC mutant by broth macrodilution method. It is filed as functional.
Assay [5] concerns Pseudomonas aeruginosa. The experiment in a line: Antimicrobial activity against wild type Pseudomonas aeruginosa PAO1 in hollow fiber system based pharmacokinetic-pharmacodynamic model assessed as reduction in bacterial count at 500 mg administered at 1 hr infusion regimen every 8 hrs by time-kill assay. It is filed as functional. In outline: as §1
For assay [6], the system named is Pseudomonas aeruginosa. The experiment in a line: Antimicrobial activity against wild type Pseudomonas aeruginosa PAO1 in hollow fiber system based pharmacokinetic-pharmacodynamic model assessed as reduction in bacterial count at 1 g administered at 4 hrs infusion regimen every 8 hrs by time-kill assay. It is filed as functional. The procedure, abridged: as §1

Assay [7] has as its system Pseudomonas aeruginosa. The assay can be described thus: Antimicrobial activity against wild type Pseudomonas aeruginosa PAO1 in hollow fiber system based pharmacokinetic-pharmacodynamic model assessed as reduction in bacterial count at 500 mg administered at 4 hrs infusion regimen every 8 hrs by time-kill assay. The assay is classed as functional. In outline: as §1
For assay [8], the system named is Pseudomonas aeruginosa. The experiment in a line: Antimicrobial activity against oprD-deficient Pseudomonas aeruginosa PAO1 in hollow fiber system based pharmacokinetic-pharmacodynamic model assessed as reduction in bacterial count at 1 g administered at 1 hr infusion regimen every 8 hrs by time-kill assay. It is filed as functional. In outline: as §1
Assay [9] deals with Pseudomonas aeruginosa. The assay can be described thus: Antimicrobial activity against oprD-deficient Pseudomonas aeruginosa PAO1 in hollow fiber system based pharmacokinetic-pharmacodynamic model assessed as reduction in bacterial count at 500 mg administered at 1 hr infusion regimen every 8 hrs by time-kill assay. The assay is classed as functional. In outline: as §1
In assay [10] the test system is Pseudomonas aeruginosa. The assay can be described thus: Antimicrobial activity against oprD-deficient Pseudomonas aeruginosa PAO1 in hollow fiber system based pharmacokinetic-pharmacodynamic model assessed as reduction in bacterial count at 1 g administered at 4 hrs infusion regimen every 8 hrs by time-kill assay. It is filed as functional, organism-based. The procedure, abridged: as §1

A word on the MIC: it is the lowest concentration found to suppress growth. The low end stands for a more susceptible organism, the high end for a less susceptible organism. For `C[C@@H](O)[C@H]1C(=O)N2C(C(=O)O)=C(S[C@@H]3CN[C@H](CNS(N)(=O)=O)C3)[C@H](C)[C@H]12` [DORIPENEM], the values for the MIC against Pseudomonas aeruginosa [1], against Pseudomonas aeruginosa [2] and against Pseudomonas aeruginosa [4] were 2 µg/mL (≈ 4.76 µM), 1 µg/mL (≈ 2.38 µM) and 2 µg/mL (≈ 4.76 µM), respectively. Moreover, the log10CFU/ml amounted to 4.24 in the assay on Pseudomonas aeruginosa [3]; 3.71 with Pseudomonas aeruginosa [5]; 5.4 with Pseudomonas aeruginosa [6]; 4.07 in the assay with Pseudomonas aeruginosa [7]; 3.47 with Pseudomonas aeruginosa [8]; 3.12 in the assay with Pseudomonas aeruginosa [9]. Also, the result in the assay with Pseudomonas aeruginosa [10] was Active.
Consider `C[C@@H](O)[C@H]1C(=O)N2C(C(=O)O)=C(SCCNC=N)C[C@H]12` [IMIPENEM ANHYDROUS], for which the MIC against Pseudomonas aeruginosa [1] is 16 µg/mL (≈ 53.4 µM); against Pseudomonas aeruginosa [2], 2 µg/mL (≈ 6.68 µM); in the assay on Pseudomonas aeruginosa [4], 2 µg/mL (≈ 6.68 µM).
